# core dimer inh – HCV core protein dimerization inhibition | AID 1899 | hit rate 0.33% among 300,000 | inhibition, % at 5 µM | TR-FRET GST/Flag-core106 dimerization, 1536-well;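 active = inhibition above the mean of all tested compounds plus 3 SD, set per screening campaign, cut at about 45% in these data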
#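 Assay system: tagged HCV core106 pair (GST and Flag); medium: KF-containing HEPES buffer, pH 7.45, DTT, CHAPS, BSA; also added: Eu donor and XL665 acceptor anti-tag antibodies; dosing: 5 µM single dose; timing: compound-protein-antibody incubation 4 h at 22.5 °C; signal: TR-FRET 671 and 617 nm emission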
# TAAR1 antag – human TAAR1 antagonism | CHO RD-HGA16 TAAR1, Fluo-8 calcium fluorescence, antagonist | Q96RJ0 | inhibition, % at 3 µM | hit rate 1.5% among 360,000;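 active = inhibition above a per-plate cutoff, the mean inhibition of test compounds on that plate plus 3 SD, cut at about 49% in these data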;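 also: 0% = DMSO plus EC80 beta-PEA response and 100% = DMSO alone without agonist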
# Target sequence (Q96RJ0 whole entry, looked up): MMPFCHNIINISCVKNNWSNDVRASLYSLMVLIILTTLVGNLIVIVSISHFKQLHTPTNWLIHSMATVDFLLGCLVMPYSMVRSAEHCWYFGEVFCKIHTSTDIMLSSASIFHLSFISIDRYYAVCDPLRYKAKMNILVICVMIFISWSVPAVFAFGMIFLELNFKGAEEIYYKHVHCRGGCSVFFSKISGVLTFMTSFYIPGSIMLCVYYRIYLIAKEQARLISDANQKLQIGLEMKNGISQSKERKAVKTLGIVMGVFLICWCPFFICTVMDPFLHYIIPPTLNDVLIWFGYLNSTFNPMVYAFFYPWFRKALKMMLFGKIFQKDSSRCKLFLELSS
#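 Test system: hTAAR1-expressing CHO RD-HGA16 cells, Gα16-coupled; Probe or stimulus: EC80 β-phenethylamine stimulus; Compound dosing: single nominal final test compound concentration of 3 µM; Timing: 140 s kinetic read after compound, 140 s after agonist; Signal: Fluo-8 calcium-sensitive fluorescence; Measure: % inhibition of agonist calcium response; Controls: DMSO and EC80 PEA controls.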
# TAAR1 ag – agonists of human TAAR1 | Q96RJ0 | CHO RD-HGA16 TAAR1, Fluo-8 calcium fluorescence; vehicle wells 0%, saturating PEA agonist 100% | activation, % at 3 µM | hit rate 0.99% among 360,000 | AID 624467;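 active = activation above the mean activation of all test compounds in the run plus 3 SD, cut at about 38% in these data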
#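 Test system: RD-HGA16 (CHO) cells co-expressing Gα16 and hTAAR1 / Benchmarks: DMSO vehicle as 0%, PEA at EC100 as 100% / Repeats: no replicates (n 1) / Measure: % activation from peak over basal fluorescence ratio, DMSO-to-PEA scaled / Timing: 17-24 h plating, Fluo-8 75 min 37 °C, 30 min RT / Technique: kinetic Fluo-8 calcium fluorescence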
# HCV NS3 hel inh – HCV NS3 helicase inhibition; NS3 helicase DNA unwinding, Cy5 molecular beacon fluorescence; hit rate 0.56% among 290,000; AID 1800; inhibition, % at 10.9 µM;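 active = inhibition above the mean of all tested compounds plus 3 SD, set per campaign, cut at about 35% in these data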;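 also: 0% = DMSO wells and 100% = thioflavine S control wells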
#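 System: Hepatitis C virus NS3 helicase domain fragment enzyme | Reagent: Annealed dual-labelled DNA beacon duplex, ATP-started | Compound dosing: 10.9 µM single point, 0.8% DMSO | Incubation: 1 h reaction at 25 °C, ATP-initiated | Technique: Cy5 fluorescence | Evaluation: Percent inhibition from t60/t0 fluorescence ratio | Benchmarks: Low DMSO, high thioflavine S at 110 µM | Replication: Singlicate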
# rCAG binder – binds r(CAG) RNA repeats; r(CAG) RNA repeat, TO-PRO-1 dye displacement fluorescence; hit rate 1.3% among 370,000; AID 651821; inhibition, % at 3 µM;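 active = inhibition above the plate cutoff, the mean of all test compounds on that plate plus 3 SD, cut at about 35% in these data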;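 also: 0% = DMSO alone and 100% = 100 µM mitoxantrone as full dye displacement; higher means more dye released from RNA so lower well fluorescence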
# nonsel antag count – nonselective antagonism, TAAR1 counter-screen | shares compounds with TAAR1 antag | inhibition, % at 3 µM | AID 651780 | counterscreen cell line, calcium fluorescence, antagonist mode | hit rate 77% among 2,400; in the data active = inhibition above about 22%;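 also: CHO-Ga16 host cells stimulated with ATP at an EC80 level; 0% = agonist EC80 plus vehicle and 100% = vehicle without agonist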
# TAAR1 ant conf – confirmation of human TAAR1 antagonists | inhibition, % at 3 µM | hit rate 40% among 2,400 | TAAR1-expressing cells, fluorescence antagonist read-out | shares compounds with TAAR1 antag; in the data active = inhibition above about 49%;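 also: CHO-Ga16 host cells challenged with agonist PEA near its EC80; 0% = agonist at EC80 plus vehicle and 100% = vehicle with no agonist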
# Ga16 nonsel ag – counter-screen for TAAR1 antagonists: nonselective Ga16 agonists | hit rate 18% among 2,400 | activation, % at 3 µM | AID 651953 | shares compounds with TAAR1 antag | Ga16-expressing cells, calcium fluorescence, agonist counterscreen; in the data active = activation above about 12%;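 also: 0% = vehicle wells and 100% = saturating stimulus response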
# TAAR1 ag count – TAAR1 agonism, antagonist counter-screen | AID 651955 | hit rate 2% among 2,400 | hTAAR1 cell line, fluorescence activation, agonist mode | activation, % at 3 µM | shares compounds with TAAR1 antag; in the data active = activation above about 37%;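 also: CHO cells stably expressing TAAR1 with calcium dye readout; 0% = DMSO vehicle and 100% = full agonist response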
# Numbers without * were called inactive; nt = no result given. Most compounds without a hit are left out; they make up all but 3.7% or so of the library.
SMILES,core dimer inh,TAAR1 antag,TAAR1 ag,HCV NS3 hel inh,rCAG binder,nonsel antag count,TAAR1 ant conf,Ga16 nonsel ag,TAAR1 ag count
O=Cc1cn(CCC(=O)O)nc1-c1cccc(Br)c1,0.5,8.7,3.7,1.6,1.2,nt,nt,nt,nt
C[C@@H]1C=CCCO[C@]12C(=O)N(Cc1ccccc1C(F)(F)F)c1cccc(Br)c12,nt,-32.6,-1.7,nt,1.5,nt,nt,nt,nt
COC(=O)c1ccc2c(C3(c4c[nH]c5ccccc45)CCN(C(=O)OC(C)(C)C)CC3)c[nH]c2c1,nt,nt,nt,nt,17.4,nt,nt,nt,nt
C=Cc1cc2c(cc1O)CCC1C2CCC2(C)C(O)CCC12 (configuration not stated),nt,58.4*,8.3,nt,3.5,23.5*,43.9,8.7,7.2
COc1ccccc1Nc1nnc(SCc2nnc(-c3cc(OC)c(OC)c(OC)c3)o2)s1,7.0,57.8*,10.1,-0.7,5.6,24.8*,33.8,8.2,6.8
COc1ccc(S(=O)(=O)N2CCN(C(=O)c3cc(-c4ccccc4OC)n[nH]3)CC2)cc1,8.8,75.7*,10.3,-11.7,0.6,24.7*,38.6,7.9,6.2
O=C(CC(=O)c1ccccc1)Nc1cc([N+](=O)[O-])ccc1Cl,3.9,77.4*,20.2,-5.2,25.2,34.7*,54.6*,10.5,10.9
CC(C)C(=O)N1CCN(c2ccccc2NC(=S)NC(=O)/C=C/c2ccco2)CC1,nt,50.8*,6.2,nt,20.2,19.4,45.7,4.2,12.9
C/C(=N\OCc1nc2ccccc2c(=O)n1/N=C/c1cc([N+](=O)[O-])ccc1O)c1ccccc1,6.8,64.1*,9.1,-5.9,61.5*,30.9*,46.6,8.2,5.2
COc1cc(NC(=O)c2cccc3c(-c4cccnc4)coc23)cc(OC)c1OC,nt,76.4*,19.8,nt,3.0,28.8*,58.8*,16.3*,14.6
C=CC[C@H](CC(=O)N(CCO)Cc1ccccc1)C(=O)N[C@@H](COC(=O)[C@H](CC=C)CC(=O)OC(C)(C)C)Cc1c[nH]c2ccccc12,nt,69.3*,14.4,nt,0.2,30.1*,41.9,4.7,2.6
CC(C)OCCCNC(=O)c1cc(-c2cccs2)nc2ccccc12,2.1,56.6*,16.6,-8.2,-3.8,30.9*,48.5,7.4,10.5
N#CC1=C(N)OC2=C(CC/C2=C\c2ccccc2Cl)C1c1ccccc1Cl (configuration not stated),14.8,-6.0,15.7,25.4,2.9,nt,nt,nt,nt
Cc1ccccc1C1c2[nH]c3ccccc3c2C[C@H]2C(=O)N(c3ccccc3C(=O)NCCCN3CCOCC3)C(=O)N12 (some centres not stated),-1.0,60.5*,13.5,-115.8,3.1,29.2*,36.2,7.0,5.7
C[C@H](CO)N1C[C@H](C)[C@H](CN(C)C(=O)c2ccccn2)Oc2cc(C#Cc3ccc(F)cc3)ccc2S1(=O)=O,nt,17.3,12.5,nt,5.5,nt,nt,nt,nt
O=[N+]([O-])c1ccc(N2N=C(c3ccccc3)CC2c2ccccc2O)cc1 (configuration not stated),nt,27.6,9.9,1.9,32.2,nt,nt,nt,nt
Cc1cccc(N2CCN(C(=O)C3CCN(S(=O)(=O)c4cccc5cccnc45)CC3)CC2C)c1 (configuration not stated),5.8,75.4*,15.0,nt,5.9,27.8*,53.6*,11.3,9.4
O=C(NCCc1c[nH]c2ccccc12)OCc1cn(Cc2c(F)cccc2F)nn1,nt,nt,nt,nt,1.5,nt,nt,nt,nt
O=C(Nc1ccccc1)Nc1c(-c2ccccc2)nc2ncccn12,nt,nt,nt,nt,2.2,nt,nt,nt,nt
Cc1cccc(NC(=O)CN2C(=O)CCSc3ccccc32)c1C,nt,nt,nt,nt,2.6,nt,nt,nt,nt
COc1ccc(NC(=O)c2cc(-c3ccc(F)cc3OC)n[nH]2)c(OC)c1,nt,66.3*,9.6,nt,1.6,32.2*,48.4,5.7,4.1
